Consider 11 compounds from ChEMBL document CHEMBL3351392, “Synthesis, in vitro and in vivo studies, and molecular modeling of N-alkylated dextromethorphan derivatives as non-competitive inhibitors of α3β4 nicotinic acetylcholine receptor” (Bioorg Med Chem, 2014).

pIC50: −log10 of the molar value. The source made the active and inactive calls. No cut-off for these calls is given here.

Series [1] concerns the target Neuronal acetylcholine receptor; alpha3/beta4 (Rattus norvegicus, UniProt P04757+P12392). Put plainly: Non-competitive inhibition of rat alpha3beta4 nAChR expressed in KX cells assessed as reduction in current by whole-cell patch clamp assay. The class given is cell-based. The gist of the method: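 KXα3β4R2 cells (rat α3β4) grown in MEM with 10% FBS and 0.7 mg/ml geneticin at 37 °C, 5% CO2, and harvested at 70% confluence. Whole-cell clamp at […] holding potential in HEPES pH 7.4 bath (120 mM NaCl, 3.1 mM KCl, 2 mM CaCl2, 5 mM glucose) at room temperature. Pipette solution: CsCl, ATP, EGTA, pH 7.2. Agents were applied from 0.1 nM upward with 100 µM (S)-nicotine; IC50 taken from current decrease relative to nicotine alone (100%).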
A general note: In patch-clamp work, channel activity is measured electrically.

For series [2], the system named is Rattus norvegicus. Put plainly: Effect on basal locomotor activity in Wistar rat at 1/20 to 1/10 LD50, ip. It counts as ADME, organism-based. The settings on record: in vivo.
The subject of series [3] is Rattus norvegicus. Put plainly: Toxicity in Wistar rat assessed as inhibition of conditioned place preference at 1/20 to 1/10 LD50, ip in absence of nicotine preconditioning. It counts as organism-based. The settings on record: in vivo.
The subject of series [4] is Rattus norvegicus. Put plainly: Behavioral effect in Wistar rat assessed as inhibition of nicotine-induced conditioned place preference at 1/20 LD50, ip administered during post-conditioning test phase on day 5 of nicotine treatment. It counts as functional, organism-based. The gist of the method: (§1)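 Male Wistar rats (250–300 g), on restricted chow and handled for 5 days. A 15-min baseline excluded rats with a side preference. On days 2–4, two 30-min sessions per day: vehicle in the morning, nicotine 0.175 mg/kg ip in the afternoon, each in opposite compartments. On day 5, agent given ip (5 ml/kg) 60 min before nicotine, then tested immediately. Score is post- minus pre-conditioning time in the drug-paired compartment; n = 7–14.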

In series [5] the test system is Rattus norvegicus. Put plainly: Toxicity in Wistar rat assessed as inhibition of conditioned place preference at 10 mg/kg, ip in absence of nicotine preconditioning. The class given is organism-based. Further details: dose 10 mg/kg, route intraperitoneal. The settings on record: in vivo.
Series [6] concerns Rattus norvegicus. Put plainly: Behavioral effect in Wistar rat assessed as inhibition of nicotine-induced conditioned place preference at 10 mg/kg, ip administered during post-conditioning test phase on day 5 of nicotine treatment. The class given is functional, organism-based. Further details: dose 10 mg/kg. The gist of the method: as §1
In series [7] the test system is Rattus norvegicus. Put plainly: Effect on basal locomotor activity in Wistar rat at 5 mg/kg, ip. Further details: dose 5 mg/kg, route intraperitoneal. The settings on record: in vivo. The class given is ADME, organism-based.

Neuronal acetylcholine receptor; alpha3/beta4, sequence (P04757 whole entry): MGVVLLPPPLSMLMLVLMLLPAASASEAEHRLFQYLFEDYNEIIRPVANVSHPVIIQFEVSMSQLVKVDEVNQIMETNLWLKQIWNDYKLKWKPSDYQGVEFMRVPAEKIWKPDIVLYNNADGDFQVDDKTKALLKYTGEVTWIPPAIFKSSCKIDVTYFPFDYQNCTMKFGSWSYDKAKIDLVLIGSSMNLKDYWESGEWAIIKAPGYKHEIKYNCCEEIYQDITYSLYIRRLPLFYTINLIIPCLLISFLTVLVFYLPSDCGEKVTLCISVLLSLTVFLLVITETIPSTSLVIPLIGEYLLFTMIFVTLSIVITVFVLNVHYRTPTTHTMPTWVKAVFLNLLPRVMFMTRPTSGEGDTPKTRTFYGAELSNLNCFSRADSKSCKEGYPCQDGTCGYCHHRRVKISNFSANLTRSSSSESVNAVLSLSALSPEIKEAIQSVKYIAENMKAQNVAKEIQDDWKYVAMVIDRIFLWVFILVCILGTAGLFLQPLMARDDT
Neuronal acetylcholine receptor; alpha3/beta4, sequence (P12392 whole entry): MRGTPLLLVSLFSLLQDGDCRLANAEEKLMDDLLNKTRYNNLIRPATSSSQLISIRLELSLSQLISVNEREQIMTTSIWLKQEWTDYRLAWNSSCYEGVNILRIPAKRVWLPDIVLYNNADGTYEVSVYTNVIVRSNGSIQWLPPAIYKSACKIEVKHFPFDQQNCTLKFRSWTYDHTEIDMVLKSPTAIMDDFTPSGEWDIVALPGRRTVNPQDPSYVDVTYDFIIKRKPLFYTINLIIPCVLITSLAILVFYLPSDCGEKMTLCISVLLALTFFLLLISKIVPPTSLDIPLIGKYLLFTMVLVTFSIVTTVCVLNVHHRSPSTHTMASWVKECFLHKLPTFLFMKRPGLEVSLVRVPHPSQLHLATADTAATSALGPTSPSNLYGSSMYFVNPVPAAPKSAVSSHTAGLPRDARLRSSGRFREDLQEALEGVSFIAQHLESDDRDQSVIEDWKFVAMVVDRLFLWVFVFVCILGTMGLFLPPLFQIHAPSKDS

For orientation: pIC50 means −log10 of the IC50, conventionally taken in molar units. For `COc1ccc2c(c1)[C@]13CCCC[C@@H]1[C@H](C2)N(CCC(C)=O)CC3`, the negative-log IC50 (pIC50) in series [1] was 5.59. With `COc1ccc2c(c1)[C@]13CCCC[C@@H]1[C@H](C2)N(CC1OCCO1)CC3`, the pIC50 in series [1] is 5.71. Further, the Activity entry with Rattus norvegicus [2] and with Rattus norvegicus [3] was “Non-toxic” throughout. Regarding `COc1ccc2c(c1)[C@]13CCCC[C@@H]1[C@H](C2)N(CC#N)CC3`, in the series on Rattus norvegicus [4], the inhibition result was “Active”. Further, the pIC50 in series [1] was 4.98. For the same compound, the Activity entry in the series with Rattus norvegicus [2] and in the series on Rattus norvegicus [3] was “Non-toxic” throughout. For the compound `COc1ccc2c(c1)[C@]13CCCC[C@@H]1[C@H](C2)N(CCC1OCCO1)CC3`, in series [1], the pIC50 was 5.15. Further, the Activity result in the series with Rattus norvegicus [2] and in the series with Rattus norvegicus [3] was “Non-toxic” in each case. In the case of `COc1ccc2c(c1)[C@]13CCCC[C@@H]1[C@H](C2)N(CC(N)=O)CC3`, the pIC50 in series [1] was 4.38. Consider `COc1ccc2c(c1)[C@]13CCCC[C@@H]1[C@H](C2)N(C)CC3` [DEXTROMETHORPHAN], for which the Activity entry in the series on Rattus norvegicus [5] and in the series with Rattus norvegicus [7] was “Non-toxic” each time. The pIC50 in series [1] is 4.96. The inhibition result in the series with Rattus norvegicus [6] is “Active”. In the case of `COc1ccc2c(c1)[C@]13CCCC[C@@H]1[C@H](C2)NCC3`, the pIC50 in series [1] was 5.51.

Regarding `COc1ccc2c(c1)[C@]13CCCC[C@@H]1[C@H](C2)N(CCC#N)CC3`, the pIC50 in series [1] was 3.75.

On to `COc1ccc2c(c1)[C@]13CCCC[C@@H]1[C@H](C2)N(CC1=NCCN1)CC3`, for which the pIC50 in series [1] is 5.18. As for `COc1ccc2c(c1)[C@]13CCCC[C@@H]1[C@H](C2)N(CCCC#N)CC3`, the pIC50 in series [1] was 4.06. For the compound `CCC(=O)CN1CC[C@@]23CCCC[C@@H]2[C@@H]1Cc1ccc(OC)cc13`, the pIC50 in series [1] is 5.60.
